Source: ChEMBL document CHEMBL3739352, “Anticonvulsant activity, crystal structures, and preliminary safety evaluation of N-trans-cinnamoyl derivatives of selected (un)modified aminoalkanols” (Eur J Med Chem, 2016)
Activity calls are given as the source filed them. No cut-off for these calls is given here.

Columns and labels:
[1] = Hepatotoxicity against human HepG2 cells assessed as cell viability at 50 uM after 24 hrs by MTT assay relative to control
Mus musculus [2] = experiment: Anticonvulsant activity in ip dosed albino Carworth Farms No.1 mouse assessed as protection against maximal electroshock-induced seizures after 0.25 hrs; type: functional; conditions: Carworth Farms No.1, ip
Outline: (§1)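 Quantitative i.p. evaluation in Carworth Farms No.1 albino mice, with graded doses in 0.5% methylcellulose. MES, scPTZ or 6-Hz (32 mA) seizure tests were run at 0.25 h.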

Rattus norvegicus [3] = experiment: Neurotoxicity in Sprague-Dawley rat at 30 mg/kg, po after 2 hrs; type: toxicity, organism-based; conditions: in vivo
Outline: (§2)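 Sprague-Dawley rats were given 30 mg/kg orally in 0.5% methylcellulose. Neurotoxicity was checked at 0.25, 0.5, 1.0, 2.0 and 4 h after dosing. Results are given as number of rats showing neurotoxicity/number tested.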

[4] = Hepatotoxicity against human HepG2 cells assessed as cell viability at 100 uM after 24 hrs by MTT assay relative to control
Rattus norvegicus [5] = experiment: Anticonvulsant activity in Sprague-Dawley rat assessed as protection against maximal electroshock-induced seizures at 30 mg/kg, po after 1 hr; type: functional, organism-based
Outline: (§3)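 Sprague-Dawley rats were given 30 mg/kg p.o. in 0.5% methylcellulose. Maximal electroshock was applied at 0.25, 0.5, 1.0, 2.0 and 4 h after dosing. Results are reported as number of rats protected / number tested.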

[6] = Protection index, ratio of TD50 for neurotoxicity in po dosed Sprague-Dawley rat to ED50 for anticonvulsant activity in po dosed Sprague-Dawley rat assessed as maximal electroshock-induced seizures; type: toxicity, organism-based; conditions: in vivo
Rattus norvegicus [7] = experiment: Neurotoxicity in Sprague-Dawley rat at 30 mg/kg, po after 4 hrs; type: toxicity, organism-based; conditions: in vivo; outline: as §2
Rattus norvegicus [8] = experiment: Anticonvulsant activity in po dosed Sprague-Dawley rat assessed as protection against subcutaneous dosed pentetrazol-induced seizures after 1 hr; type: functional
Outline: (§4)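 Sprague-Dawley rats received graded oral doses suspended or dissolved in 0.5% methylcellulose. Challenge was maximal electroshock or subcutaneous pentetrazol at the stated time after dosing.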

Mus musculus [9] = experiment: Anticonvulsant activity in ip dosed albino Carworth Farms No.1 mouse assessed as protection against 6-Hz electroshock-induced seizures after 0.25 hrs; type: functional; conditions: Carworth Farms No.1, ip; outline: as §1
Rattus norvegicus [10] = experiment: Anticonvulsant activity in Sprague-Dawley rat assessed as protection against maximal electroshock-induced seizures at 30 mg/kg, po after 0.25 hrs; type: functional, organism-based; outline: as §3
in vitro [11] = conditions: human, HepG2 cells
Mus musculus [12] = experiment: Anticonvulsant activity in albino Carworth Farms No.1 mouse assessed as protection against 6-Hz electroshock-induced seizures at 100 mg/kg, ip after 1 hr; type: functional, organism-based
Outline: (§5)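 Carworth Farms No.1 albino mice were dosed i.p. at 100 mg/kg (0.5% methylcellulose solution or suspension). 6-Hz seizures were induced at 32 mA at 0.25, 0.5, 1.0, 2.0 and 4 h after injection. Results are given as animals protected / animals tested.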

Rattus norvegicus [13] = experiment: Neurotoxicity in Sprague-Dawley rat at 30 mg/kg, po after 0.25 hrs; type: toxicity, organism-based; conditions: in vivo; outline: as §2
Mus musculus [14] = experiment: Anticonvulsant activity in ip dosed albino Carworth Farms No.1 mouse assessed as protection against subcutaneous dosed pentetrazol-induced seizures after 0.25 hrs; type: functional; conditions: Carworth Farms No.1, 0.25 h; outline: as §1
[15] = Protection index, ratio of TD50 for neurotoxicity in ip dosed albino Carworth Farms No.1 mouse to ED50 for anticonvulsant activity in ip dosed albino Carworth Farms No.1 mouse assessed as protection against subcutaneous dosed pentetrazol-induced seizures; type: toxicity, organism-based; conditions: in vivo, intraperitoneal, read-out: Ratio TD50/ED50
Outline: (§6)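 Graded i.p. doses in 0.5% methylcellulose were given to albino Carworth Farms No.1 mice. ED50 was determined in MES, scPTZ or 6-Hz (32 mA) tests, and TD50 by rotarod. Both were reported with 95% confidence intervals. PI was calculated as TD50/ED50.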

[16] = Protection index, ratio of TD50 for neurotoxicity in ip dosed albino Carworth Farms No.1 mouse to ED50 for anticonvulsant activity in ip dosed albino Carworth Farms No.1 mouse assessed as protection against 6-Hz electroshock-induced seizures; type: toxicity, organism-based; conditions: in vivo, read-out: Ratio TD50/ED50; outline: as §6
Rattus norvegicus [17] = experiment: Anticonvulsant activity in po dosed Sprague-Dawley rat assessed as protection against maximal electroshock-induced seizures after 1 hr; type: functional; outline: as §4
[18] = Neurotoxicity in ip dosed albino Carworth Farms No.1 mouse after 0.25 hrs by rotarod test; type: toxicity, organism-based; conditions: in vivo
Rattus norvegicus [19] = experiment: Neurotoxicity in Sprague-Dawley rat at 30 mg/kg, po after 0.5 hrs; type: toxicity, organism-based; conditions: in vivo; outline: as §2
[20] = Protection index, ratio of TD50 for neurotoxicity in ip dosed albino Carworth Farms No.1 mouse to ED50 for anticonvulsant activity in ip dosed albino Carworth Farms No.1 mouse assessed as protection against maximal electroshock-induced seizures; type: toxicity, organism-based; conditions: in vivo, read-out: Ratio TD50/ED50
Outline: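 Graded i.p. doses in 0.5% methylcellulose were given to albino Carworth Farms No.1 mice. ED50 was determined in MES, scPTZ or 6-Hz (32 mA) tests, and TD50 by rotarod. PI was calculated as TD50/ED50.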

in vitro [21] = conditions: human, HepG2 cells; remark: listed apart in the source
[22] = Neurotoxicity in po dosed Sprague-Dawley rat after 1 hr by rotarod test; type: toxicity, organism-based; conditions: in vivo
Rattus norvegicus [23] = experiment: Anticonvulsant activity in Sprague-Dawley rat assessed as protection against maximal electroshock-induced seizures at 30 mg/kg, po after 2 hrs; type: functional, organism-based; outline: as §3
Rattus norvegicus [24] = experiment: Neurotoxicity in Sprague-Dawley rat at 30 mg/kg, po after 1 hr; type: toxicity, organism-based; conditions: in vivo; outline: as §2
Mus musculus [25] = experiment: Anticonvulsant activity in albino Carworth Farms No.1 mouse assessed as protection against 6-Hz electroshock-induced seizures at 100 mg/kg, ip after 0.5 hrs; type: functional, organism-based; outline: as §5
Mus musculus [26] = experiment: Anticonvulsant activity in albino Carworth Farms No.1 mouse assessed as protection against 6-Hz electroshock-induced seizures at 100 mg/kg, ip after 0.25 hrs; type: functional, organism-based; outline: as §5
[27] = Protection index, ratio of TD50 for neurotoxicity in po dosed Sprague-Dawley rat to ED50 for anticonvulsant activity in po dosed Sprague-Dawley rat assessed as subcutaneous dosed pentetrazol-induced seizures; type: toxicity, organism-based; conditions: in vivo
Rattus norvegicus [28] = experiment: Anticonvulsant activity in po dosed Sprague-Dawley rat assessed as protection against subcutaneous dosed pentetrazol-induced seizures after 0.5 hrs; type: functional; outline: as §4
Rattus norvegicus [29] = experiment: Anticonvulsant activity in po dosed Sprague-Dawley rat assessed as protection against maximal electroshock-induced seizures after 0.5 hrs; type: functional; outline: as §4
[30] = Neurotoxicity in po dosed Sprague-Dawley rat after 0.5 hrs by rotarod test; type: toxicity, organism-based; conditions: in vivo

SMILES	viability at 24 h, 50 µM [1] [%]	ED50 (Mus musculus [2]) [mg/kg]	Activity (Rattus norvegicus [3])	viability at 24 h, 100 µM [4] [%]	Activity (Rattus norvegicus [5])	selectivity ratio [6]	Activity (Rattus norvegicus [7])	ED50 (Mus musculus [9]) [mg/kg]	Activity (Rattus norvegicus [10])	viability at 24 h, 100 µM (in vitro [11]) [%]	Activity (Mus musculus [12])	Activity (Rattus norvegicus [13])	ED50 (Mus musculus [14]) [mg/kg]	selectivity ratio [15]	TD50 at 0.25 h [18] [mg/kg]	Activity (Rattus norvegicus [19])	viability at 24 h, 10 µM (in vitro [21]) [%]	Activity (Rattus norvegicus [23])	Activity (Rattus norvegicus [24])	Activity (Mus musculus [26])	other results
CC(CO)NC(=O)/C=C/c1ccccc1 (racemic)	95	86.6	Non-toxic	92.2	inactive	> 8.1	Non-toxic	60.9	inactive	89	inactive	Non-toxic	110	2	223	Non-toxic	98	inactive	Non-toxic		ED50 (Rattus norvegicus [8]): > 250 mg/kg; selectivity ratio [16]: 3.7; ED50 (Rattus norvegicus [17]): 31 mg/kg; selectivity ratio [20]: 2.6; TD50 at 1 h [22]: > 250 mg/kg
O=C(/C=C/c1ccccc1)N1CCC(O)CC1			Non-toxic		inactive		Non-toxic		inactive			Non-toxic				Non-toxic		inactive	Non-toxic		
CC(C)C(CO)NC(=O)/C=C/c1ccccc1 (racemic)	89.1		Non-toxic	82.2	inactive		Non-toxic	106	inactive	90	inactive	Non-toxic			190	Non-toxic	98	inactive	Non-toxic	Active	selectivity ratio [16]: 1.8; Activity (Mus musculus [25]): Active
CC(O)CNC(=O)/C=C/c1ccccc1 (racemic)	92.6	47.1	Non-toxic	91.9	inactive	> 11	Non-toxic		inactive	85	Active	Non-toxic	77.1	1.8	136	Non-toxic	99	inactive	Non-toxic	Active	selectivity ratio [27]: > 10.8; ED50 (Rattus norvegicus [28]): 46.2 mg/kg; ED50 (Rattus norvegicus [29]): 22.8 mg/kg; Activity (Mus musculus [25]): Active; selectivity ratio [20]: 2.9; TD50 at 0.5 h [30]: > 500 mg/kg
CCC(O)CNC(=O)/C=C/c1ccccc1 (racemic)	89.4		Non-toxic	85.9	inactive	> 12.1	Non-toxic		Active	89	inactive	Non-toxic				Non-toxic	98	inactive	Non-toxic	Active	ED50 (Rattus norvegicus [28]): > 250 mg/kg; ED50 (Rattus norvegicus [29]): 41.5 mg/kg; TD50 at 0.5 h [30]: > 500 mg/kg
